Assay results published in the EternaBench riboswitch data.

System: MS2 coat protein
Experiment: apparent Kd, MS2 coat protein; higher = weaker binding; RNA-MaP array; FMN 200 µM where present
In short: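 Green signal was scaled to red-channel RNA signal and control-cluster median Fmax, and the apparent Kd was taken as the median of filtered per-cluster binding-curve fits. The binding series used SNAP-549-labelled MS2 coat protein from 0.7 or 1.5 nM, doubling to 3 µM, on designs transcribed by stalled E. coli RNA polymerase on Illumina sequencing-chip clusters. Each series ran without and then with constant ligand in 100 mM Tris-HCl pH 7.5, 80 mM KCl, 4 mM MgCl2, BSA, DTT, yeast tRNA and Tween-20.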

[1] = designed as: ON switch for flavin mononucleotide, no ligand
[2] = ligand present: flavin mononucleotide, designed as: ON switch for flavin mononucleotide
[3] = designed as: OFF switch for flavin mononucleotide, no ligand
[4] = ligand present: flavin mononucleotide, designed as: OFF switch for flavin mononucleotide

Sequence | apparent Kd [1] [µM] | apparent Kd [2] [µM] | apparent Kd [3] [µM] | apparent Kd [4] [µM]
AACAAUCUAUCUGAGGAUAUCAUGUCAAAGACAUGAGGAUCACCCAUGUUGCAGGAAACUGCUCAUGAGAAGGCAGAUAGAUUGA | 0.614 | 0.0437 | – | –
CUUUUGGGAGGAUAUUAGUAGUAAAUAAAUAAAAUUACUACUGAGAAGGCACAUGAGGAUCACCCAUGUUCCUC | – | – | 0.0179 | 0.0261
CUUUUGUGAGGAUAUCAGUAGUAUAAAAUAAAAUAUACUACUGAGAAGGCACAUGAGGAUCACCCAUGUUCCUC | – | – | 0.0383 | 0.263
AAAAAAAAAAGUGAGGAUAUGGGAAAAUUAACAUGAGGAUCACCCAUGUGAUAAAAAAAAAAAAACCAGAAGGUACAAAAAAAAAA | 0.0695 | 0.0264 | – | –
GACCGAUAGUCAGGAUAUGCAUGGUUAGUUGAUUACAUGAGGAUCACCCAUGUAGAAGGGACUUUGGCGAAAUCCGUGAUGCGU | – | – | 0.0441 | 0.115
AUGGGCUAGGAGAAGGGCUAGAGUGUGAUAUAUUUGCCCGCGAGCACAUGAGGAUCACCCAUGUAGCAGGAUAUCCAAGCCGGU | – | – | 0.00743 | 0.018
UUGUUGUAUGAAGGAUAUACUUAACAUGAGGAUCACCCAUGUGGUGUUGUGAGUGAGUGAGUUUAGUAGAAGGUCAAUUCUUUU | – | – | 0.221 | 0.201
CAAGCCAUUCGCAACUGCCGGCCGCAGGAUAUGGGUCGUUUAUACAUGAGGAUCACCCAUGUCGCCUAGAAGGGCGGCUGGGUC | 0.26 | 0.0389 | – | –
ACAUGAGGAUCACCCAUGUAUACAUAGGAUAUUGGUGAUCAGGCAUGUUUUACAGGAUAUGUCUGCGAGAAGGAUGCAAGUUGC | 0.557 | 0.424 | – | –
UUUUAACAUGAGGAUCACCCAUGUGAGGAUAUCGAAAUUUAUAUUUAUAUUAAUUUUUCGAGAAGGCACAUUUU | – | – | 0.169 | 0.157
ACAGUAUAUGUAGGAUAUCAUUGGCCAGGUAGGUGAGAAGGGCAUAGUACAUGAGGAUCACCCAUGUGUUGGUCCUCGCAGAAA | – | – | 0.392 | 0.233
AAGUCGAGCGUGAGGAUAUCGACCGGACGACCCAUCGAGAAGGCACAUGAGGAUCACCCAUGUGAUUCAGCUCA | – | – | 0.0169 | 0.0259
GUCCUCAAGACAGGAUAUCCAUACAACGCGCUAGGAGAAGGGUCUACAUGAGGAUCACCCAUGUGAUUCUGAGAAUUUGGUGGG | – | – | 0.313 | 0.148
AACUGACAUGAGGAUCACCCAUGUCAGGAUAUGAUAUGUAAAAAAUAAAAAAUACUUAUCAGAAGGGACAUGGA | – | – | 0.0227 | 0.0413
GAACUAAAGCAUAGCUUUAGUCGUACAUGAGGAUCACCCAUGUAGGAUAUGGUAGGCAUAGCUUACUAGAAGGAUAGAGUGAUC | – | – | 0.294 | 0.0824
ACAUGUAAUGCAGGAUAUUUUACACAUGAGGAUCACCCAUGUGACCAGAGGAAUUGCUAUGAGUAAAAGAAGGGUAUGUACAUG | – | – | 0.0723 | 0.0864
AAAAAACAUGAGGAUCACCCAUGUGAGGAUAUUGGUAUUCAGGGUAUAAUCUCAAUAGCGAGAAGGCGCAUAAA | – | – | 0.0436 | 0.0443
UGUCGGAGCAGAGGAUAUUACAUGAGGAUCACCCAUGUAUGAACCAAUAGCUGGAAACAGCAAUGUAAGAAGGCUGCUCCGACC | – | – | 0.012 | 0.153
GUCAGCUCGUGAGGAUAUACAACACUGCUUCGGCAGUGUAUUAAGAUCACAUGAGGAUCACCCAUGUAGAAGGCACGAGCUCAU | – | – | 0.0152 | 0.246
UUUUAACAUGAGGAUCACCCAUGUGAGGAUAUCGAAAUUUAUAUUAAUAUUUAUUUUACGAGAAGGCACAUUUU | – | – | 0.098 | 0.102
UGGUACAUGGGAGGAUAUGGGUUGAUAACAUGAGGAUCACCCAUGUUAAUGCCGAAAGGCAAGAACUAGAAGGCCCAUGUACCU | 0.41 | 0.0302 | – | –
AAUUGGAUCCAGAAGGCAUGGACGACCCGUCACAUUAACAUGAGGAUCACCCAUGUGAAAACACAUGAGGAUAUGGAUCCUAAA | 0.0287 | 0.00744 | – | –
GGGUGAGCUCAAGGAUAUCCAAAAUGGUUACAUGAGGAUCACCCAUGUCCAGGCGAAUAAAGGCCGGAGAAGGUGAGGGCCCUC | 0.0602 | 0.155 | – | –
GGGUACAUCGGAGGAUAUCAUGUAAAUACAUGAGGAUCACCCAUGUCGUACGAGAGUACGGAGAUUGAGAAGGCCGAUGUACCG | 0.0249 | 0.0153 | – | –

Sequence | apparent Kd [1] [µM] | apparent Kd [2] [µM] | apparent Kd [3] [µM] | apparent Kd [4] [µM]
GUGAGGUAAGGAUAUAGGAGAAAAGAUAAGGUAUGAGAGUUCUAGAAGGUACAUGAGGAUCACCCAUGUUAGGG | – | – | 0.224 | 0.193
CUCGGACAUGAGGAUCACCCAUGUGAGGAUAUGAUGCGAUCGUCGAAAGACGAUAGCAUCAGAAGGCACAAAUG | – | – | 0.0756 | 0.301
UUUGUUGUUGUGAGGAUAUCGUUGUUAUUUUGAAACGAGAAGGCACAUGAGGAUCACCCAUGUUUGUUGUUGGU | – | – | 0.0521 | 0.195
AGUGCCAUGUAGAAGGGAGAUCUGAUUCAGAUCUCAGGAUAUACAUGAGGAUCACCCAUGUAAAUGCACUGCACGAGAGUGCAA | – | – | 0.0125 | 0.0309
GUCGGAAACGACAAUGAUAGGACUGAGGAUAUACAUAAGUUUGUCCAUACAUGAGGAUCACCCAUGUAGAAGGCAGUCCUAUCU | – | – | 0.00633 | 0.0159
AUUAGUAUCUAGGAUAUCUAGUACAUAGUAUCUAGAGAAGGAGAUACAUGAGGAUCACCCAUGUUCUGUGUUCU | – | – | 0.0272 | 0.0645
GCAGCGACUGCAGGAUAUCAGCACGUGUAGUGCUGAGAAGGGCACAUGAGGAUCACCCAUGUGAUCAAUUAAUAGUCAUGCUGC | – | – | 0.00723 | 0.0159
UGUUGUUCCGCAGGAUAUGUAUUAGAUUAUAAUACAGAAGGGCGAUAACAUGAGGAUCACCCAUGUGUGGACAAUAAGGAAGAG | 0.602 | 0.0812 | – | –
AGACGGAUCCGCGGUCGAUGCUAACUAGAAGGGCAGGUCACAUGAGGAUCACCCAUGUAGUAUAUGUAGGAUAUAGGAAGCGUU | 0.075 | 0.0158 | – | –
GCUAUCGAACAGAAGGGACCGCGGCCGUGGCGGUCAGGAUAUGUAUGCAGUAGUGCCUACAUGAGGAUCACCCAUGUCCGCCGC | 0.629 | 0.218 | – | –
UACUCAUGUGAGAAGGGACGUAUCUCCAUGAGGGCAGGGCUAUUAGGGAAGUCAGGAUAUCACAUGAGGAUCACCCAUGUGACG | – | – | 0.00691 | 0.00733
CCAUAAUUGAUCCAAUUUUACAACAUGAGGAUCACCCAUGUGCAGGAUAUCGUGAAAGUUAAAUACGAGAAGGGCAAGAACUGC | – | – | 0.56 | 0.356
AUUUUGUGAGGAUAUGUGGCUUCGAUCGUGAGAUCGAGGCUACAGAAGGCACAUGAGGAUCACCCAUGUUCCUA | – | – | 0.0206 | 0.206
GGUUGUCAUAGUCAUCCUUAACGUACAUGAGGAUCACCCAUGUAGGAUAUGCUACUCAAAGAGUAGCAGAAGGGCGUGUGUCUU | – | – | 0.031 | 0.0355
UUAUACAUUCGAGGAUAUCGGAGAGAGAUCAUUCGAGAAGGCGAUUCAUGAUGUAUUAUCCUGGACAUGAGGAUCACCCAUGUA | 0.101 | 0.0681 | – | –
GUUUACCGAGGAUAUACAUGAGGAUCACCCAUGUUCCUAACAAACGUCGGUUCAGCGUGUAGAAGGCGGACCUA | – | – | 0.0179 | 0.0284
CUCAAACAUGAGGAUCACCCAUGUGUUGUCAUGGGAGGAUAUCUAAGUUCGUUGUAGUCGGGAGAAGGCCUAUGUC | 0.134 | 0.0473 | – | –
UGGGAACGAGGAUAUCGAUGGUGGAACAUGAGGAUCACCCAUGUAUGAGAUAGUGUAGUUCGAGAAGGCGUUAAGU | – | – | 0.0686 | 0.0338
CUCGUGUAAGGAUAUGCGAGCCGCGGAAAUACACCGCGGAGGUAGAAGGUACAUGAGGAUCACCCAUGUAAAAC | – | – | 0.0255 | 0.103
GGCGAGUAAGGAUAUUUUAACCUACAGACGAGUGAUGGUUAAGAGAAGGUACAUGAGGAUCACCCAUGUCAUCC | – | – | 0.0162 | 0.0198
AACGGGUGGGUAGGAUAUGGCUAUGUCUCAUUGCUAGAAGGGCCAGCUGCUACAUGAGGAUCACCCAUGUCGUAGUGCACCCAG | 0.0724 | 0.0403 | – | –
AGCAAGUUUACAUGAGGAUCACCCAUGUUUUUUAGGGUUAUCAGAAGGUACAUUUUGAGAUAGAGUAAGGAUAUGAUAUAUGCG | 0.169 | 0.0551 | – | –
CAGUACUGAGGAUAUACAUGAGGAUCACCCAUGUGUUCCAGCUAGGAAACUAGCAAAAGUAGAAGGUAGUACUG | – | – | 0.0137 | 0.0565
UUCAGCUCGUCAGGAUAUACGUCACUGCUUCGGCAGUGUGGUAAGAUCACAUGAGGAUCACCCAUGUAGAAGGGACGAGCUGAG | – | – | 0.0123 | 0.312
